Values after ≈ are worked out from the molar mass of the structure shown.
How the values were obtained:
[1] = system: Plasmodium falciparum; assay: Antimalarial activity after 24 hrs against chloroquine-resistant Plasmodium falciparum W2 by [3H]hypoxanthine uptake; assay type: functional, organism-based
In short: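 P. falciparum cultured in human O+ erythrocytes, 5% hematocrit, RPMI 1640 plus 10% human plasma. Sorbitol-synchronized trophozoites set at 2% parasitaemia, 2.5% hematocrit with ethanol-dissolved compounds at various concentrations in hypoxanthine-free RPMI 1640; chloroquine reference in each run. Growth read by [³H]-hypoxanthine incorporation; IC50 versus drug-free controls from curve fitting of dose-response data.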

[2] = Cytotoxicity against mouse J774 cells assessed as cell viability at 0.1 ug/ml after 24 hrs by MTT assay; assay type: cell-based; conditions: read-out: Activity
In short: (§1)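 Murine J774 monocyte/macrophages seeded at 2×10^6 cells/well, left 1 h at 37 °C, 5% CO2 in RPMI 1640 with 10% fetal bovine serum, 2 mM L-glutamine, 25 µg/ml gentamicin, pH 7.4. Adherent cells exposed to compounds (0.1–100 µg/ml) for 20 h, then MTT (5 mg/ml) added for 4 h. Formazan dissolved in DMSO, absorbance read at 540 nm. Result given as percent viability.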

[3] = Cytotoxicity against mouse J774 cells assessed as cell viability at 1 ug/ml after 24 hrs by MTT assay; assay type: cell-based; conditions: read-out: Activity; in short: as §1
[4] = Cytotoxicity against mouse J774 cells assessed as cell viability at 10 ug/ml after 24 hrs by MTT assay; assay type: cell-based; conditions: read-out: Activity; in short: as §1
[5] = Cytotoxicity against mouse J774 cells assessed as cell viability at 100 ug/ml after 24 hrs by MTT assay; assay type: cell-based; conditions: read-out: Activity; in short: as §1

Row | SMILES | IC50 [1] | viability at 24 h, 0.1 ug/ml [2] | viability at 24 h, 1 ug/ml [3] | viability at 24 h, 10 ug/ml [4] | viability at 24 h, 100 ug/ml [5]
1 | CC(C)(C)OC(=O)N[C@@H](Cc1ccccc1)[C@H](O)CN1CCN(Cc2ccc(F)cc2)CC1 | 7.5 µg/mL (≈ 16.4 µM) | 100% | 100% | 99% | 90%
2 | CC(C)(C)OC(=O)N[C@@H](Cc1ccccc1)[C@H](O)CN1CCN(Cc2ccc3c(c2)OCO3)CC1 | 5.1 µg/mL (≈ 10.5 µM) | 100% | 98% | 100% | 82%
3 | CC(C)(C)OC(=O)N[C@@H](Cc1ccccc1)[C@H](O)CN1CCN(Cc2ccc(N)cc2)CC1 | 15.8 µg/mL (≈ 34.8 µM) | 100% | 98% | 98% | 85%
4 | COc1ccc(CN2CCN(C[C@@H](O)[C@H](Cc3ccccc3)NC(=O)OC(C)(C)C)CC2)cc1 | 6.2 µg/mL (≈ 13.2 µM) | 100% | 100% | 100% | 85%
5 | CC(C)(C)OC(=O)N[C@@H](Cc1ccccc1)[C@H](O)CN1CCNCC1 | > 50 µg/mL | 100% | 100% | 100% | 65%
6 | CC(C)(C)OC(=O)N[C@@H](Cc1ccccc1)[C@H](O)CN1CCN(Cc2ccc([N+](=O)[O-])cc2)CC1 | 23.5 µg/mL (≈ 48.5 µM) | 100% | 100% | 98% | 81%
7 | CC(C)(C)OC(=O)N[C@@H](Cc1ccccc1)[C@H](O)CN1CCN(c2ccccc2)CC1 | > 50 µg/mL | 100% | 95% | 94% | 58%
8 | CC(C)(C)OC(=O)N[C@@H](Cc1ccccc1)[C@H](O)CN1CCN(Cc2ccccc2)CC1 | 14.9 µg/mL (≈ 33.9 µM) | 95% | 100% | 100% | 100%
9 | CC(C)(C)OC(=O)N[C@@H](Cc1ccccc1)[C@H](O)CN1CCN(Cc2ccc(Cl)cc2)CC1 | 7.7 µg/mL (≈ 16.2 µM) | 100% | 100% | 100% | 88%
10 | CN1CCN(C[C@@H](O)[C@H](Cc2ccccc2)NC(=O)OC(C)(C)C)CC1 | > 50 µg/mL | 94% | 100% | 100% | 100%
11 | COc1ccc(CN2CCN(C[C@@H](O)[C@H](Cc3ccccc3)NC(=O)OC(C)(C)C)CC2)cc1OC | 7 µg/mL (≈ 14 µM) | 100% | 100% | 100% | 83%
12 | Cc1cccc(C)c1OCC(=O)N[C@@H](Cc1ccccc1)[C@@H](O)C[C@H](Cc1ccccc1)NC(=O)[C@H](C(C)C)N1CCCNC1=O [LOPINAVIR] | 1.7 µg/mL (≈ 2.7 µM) |  |  |  | 
13 | CC(C)(C)NC(=O)[C@@H]1C[C@@H]2CCCC[C@@H]2CN1C[C@@H](O)[C@H](Cc1ccccc1)NC(=O)[C@H](CC(N)=O)NC(=O)c1ccc2ccccc2n1 [SAQUINAVIR] | 7 µg/mL (≈ 10.4 µM) |  |  |  | 
